Experimental data published in PMC7658073 (Clinical Pharmacokinetics, 2020).

Key:
[1] = biological target: T1, OAT3 (Homo sapiens, UniProt Q8TCC7); assay: Inhibitory potency towards OAT3; assay type: in vitro ADME
T1 sequence (Q8TCC7 1-542): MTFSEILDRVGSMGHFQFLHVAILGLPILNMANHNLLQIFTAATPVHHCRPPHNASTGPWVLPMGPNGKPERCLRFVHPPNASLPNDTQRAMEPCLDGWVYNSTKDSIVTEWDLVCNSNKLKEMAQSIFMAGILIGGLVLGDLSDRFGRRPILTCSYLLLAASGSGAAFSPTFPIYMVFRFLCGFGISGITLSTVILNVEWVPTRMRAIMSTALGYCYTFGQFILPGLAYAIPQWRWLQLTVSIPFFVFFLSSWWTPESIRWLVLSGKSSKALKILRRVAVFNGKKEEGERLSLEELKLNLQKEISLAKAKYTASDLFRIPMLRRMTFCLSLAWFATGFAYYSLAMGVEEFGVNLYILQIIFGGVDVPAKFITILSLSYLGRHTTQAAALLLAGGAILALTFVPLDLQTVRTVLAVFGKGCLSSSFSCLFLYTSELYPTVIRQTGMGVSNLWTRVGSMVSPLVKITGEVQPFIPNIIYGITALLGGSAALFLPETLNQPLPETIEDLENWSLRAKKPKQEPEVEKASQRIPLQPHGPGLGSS

[2] = Phase I DDI study with omeprazole and magnesium/aluminum hydroxide; assay type: in vivo, human
Procedure, shortened: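 Randomized, open-label, three-fold crossover in healthy men. Test compound 5 mg single oral dose given fasting: alone; with omeprazole 40 mg QD for 5 days (pre- and co-dosed); or with a single 10 mL magnesium hydroxide 600 mg/aluminum oxide 900 mg antacid.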

[3] = system: major cytochrome P450 (CYP) isoforms; details: human liver microsomes; cited from earlier work
[4] = biological target: T2, OATP1B1 (Homo sapiens, UniProt Q9Y6L6); assay: Inhibitory potency towards OATP1B1; assay type: in vitro ADME
T2 sequence (Q9Y6L6 1-691): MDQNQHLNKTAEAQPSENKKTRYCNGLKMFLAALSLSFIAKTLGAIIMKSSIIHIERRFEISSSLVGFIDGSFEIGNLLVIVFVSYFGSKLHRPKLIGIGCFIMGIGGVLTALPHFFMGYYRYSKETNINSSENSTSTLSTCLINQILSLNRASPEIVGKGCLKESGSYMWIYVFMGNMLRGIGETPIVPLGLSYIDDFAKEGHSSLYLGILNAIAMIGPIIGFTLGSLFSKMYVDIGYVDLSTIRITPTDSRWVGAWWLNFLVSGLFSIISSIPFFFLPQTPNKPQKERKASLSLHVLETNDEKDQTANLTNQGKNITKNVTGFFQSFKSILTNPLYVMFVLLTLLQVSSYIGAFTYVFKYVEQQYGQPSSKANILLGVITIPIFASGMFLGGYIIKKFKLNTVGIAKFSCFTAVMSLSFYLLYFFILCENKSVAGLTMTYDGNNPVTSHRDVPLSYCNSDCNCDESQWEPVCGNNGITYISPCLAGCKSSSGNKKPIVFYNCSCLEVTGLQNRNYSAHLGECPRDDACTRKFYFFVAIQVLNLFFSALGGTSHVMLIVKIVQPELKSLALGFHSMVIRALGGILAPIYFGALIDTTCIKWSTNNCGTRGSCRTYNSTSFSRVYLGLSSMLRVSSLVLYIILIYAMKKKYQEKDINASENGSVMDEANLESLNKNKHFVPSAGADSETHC

[5] = biological target: T3, UGT1A9 (Homo sapiens, UniProt O60656); assay: Inhibitory potency towards UGT isoforms: UGT1A9; assay type: in vitro ADME
T3 sequence (O60656 26-530): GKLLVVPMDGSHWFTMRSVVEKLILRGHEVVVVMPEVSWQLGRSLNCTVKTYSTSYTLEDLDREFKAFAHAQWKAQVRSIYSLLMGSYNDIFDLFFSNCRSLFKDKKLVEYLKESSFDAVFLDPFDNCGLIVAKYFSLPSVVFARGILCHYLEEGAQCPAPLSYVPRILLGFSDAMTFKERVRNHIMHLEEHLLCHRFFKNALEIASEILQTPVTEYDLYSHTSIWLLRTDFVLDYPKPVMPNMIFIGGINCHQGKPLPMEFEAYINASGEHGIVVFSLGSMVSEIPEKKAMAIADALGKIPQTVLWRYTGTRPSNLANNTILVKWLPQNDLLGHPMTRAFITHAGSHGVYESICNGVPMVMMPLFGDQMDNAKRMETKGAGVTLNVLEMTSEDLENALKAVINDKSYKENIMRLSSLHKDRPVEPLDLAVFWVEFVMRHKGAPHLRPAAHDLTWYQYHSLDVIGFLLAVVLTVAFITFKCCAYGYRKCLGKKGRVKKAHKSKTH

[6] = biological target: P-glycoprotein (Homo sapiens, UniProt P08183); assay: Substrate properties towards P-gp; assay type: in vitro ADME
[7] = system: CYP2B6; assay: CYP induction in cultured human hepatocytes: CYP2B6; assay type: in vitro ADME; details: three donors, up to 10,000 μg/L (23.5 µM)
[8] = biological target: T4, UGT2B7 (Homo sapiens, UniProt P16662); assay: Inhibitory potency towards UGT isoforms: UGT2B7; assay type: in vitro ADME
T4 sequence (P16662 24-529): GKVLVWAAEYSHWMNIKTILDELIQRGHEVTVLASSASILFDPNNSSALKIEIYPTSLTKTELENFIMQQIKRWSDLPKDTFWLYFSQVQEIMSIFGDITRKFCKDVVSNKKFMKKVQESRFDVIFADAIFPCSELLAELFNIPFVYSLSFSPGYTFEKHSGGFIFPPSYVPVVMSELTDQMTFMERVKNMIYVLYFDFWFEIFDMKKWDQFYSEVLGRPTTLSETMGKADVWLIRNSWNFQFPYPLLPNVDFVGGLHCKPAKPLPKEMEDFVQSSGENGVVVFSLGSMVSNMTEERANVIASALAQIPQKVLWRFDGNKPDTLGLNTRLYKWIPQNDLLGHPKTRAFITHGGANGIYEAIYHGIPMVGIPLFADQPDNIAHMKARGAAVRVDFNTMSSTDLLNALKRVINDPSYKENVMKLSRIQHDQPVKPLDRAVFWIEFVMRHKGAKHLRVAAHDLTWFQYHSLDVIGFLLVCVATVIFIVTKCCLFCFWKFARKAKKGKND

[9] = Phase I DDI study with aspirin; assay type: in vivo, human; details: with aspirin 500 mg vs vericiguat 15 mg SD alone, fasting
[10] = pre- and co-administration of omeprazole vs vericiguat alone

Sequence of P-glycoprotein (P08183 whole entry): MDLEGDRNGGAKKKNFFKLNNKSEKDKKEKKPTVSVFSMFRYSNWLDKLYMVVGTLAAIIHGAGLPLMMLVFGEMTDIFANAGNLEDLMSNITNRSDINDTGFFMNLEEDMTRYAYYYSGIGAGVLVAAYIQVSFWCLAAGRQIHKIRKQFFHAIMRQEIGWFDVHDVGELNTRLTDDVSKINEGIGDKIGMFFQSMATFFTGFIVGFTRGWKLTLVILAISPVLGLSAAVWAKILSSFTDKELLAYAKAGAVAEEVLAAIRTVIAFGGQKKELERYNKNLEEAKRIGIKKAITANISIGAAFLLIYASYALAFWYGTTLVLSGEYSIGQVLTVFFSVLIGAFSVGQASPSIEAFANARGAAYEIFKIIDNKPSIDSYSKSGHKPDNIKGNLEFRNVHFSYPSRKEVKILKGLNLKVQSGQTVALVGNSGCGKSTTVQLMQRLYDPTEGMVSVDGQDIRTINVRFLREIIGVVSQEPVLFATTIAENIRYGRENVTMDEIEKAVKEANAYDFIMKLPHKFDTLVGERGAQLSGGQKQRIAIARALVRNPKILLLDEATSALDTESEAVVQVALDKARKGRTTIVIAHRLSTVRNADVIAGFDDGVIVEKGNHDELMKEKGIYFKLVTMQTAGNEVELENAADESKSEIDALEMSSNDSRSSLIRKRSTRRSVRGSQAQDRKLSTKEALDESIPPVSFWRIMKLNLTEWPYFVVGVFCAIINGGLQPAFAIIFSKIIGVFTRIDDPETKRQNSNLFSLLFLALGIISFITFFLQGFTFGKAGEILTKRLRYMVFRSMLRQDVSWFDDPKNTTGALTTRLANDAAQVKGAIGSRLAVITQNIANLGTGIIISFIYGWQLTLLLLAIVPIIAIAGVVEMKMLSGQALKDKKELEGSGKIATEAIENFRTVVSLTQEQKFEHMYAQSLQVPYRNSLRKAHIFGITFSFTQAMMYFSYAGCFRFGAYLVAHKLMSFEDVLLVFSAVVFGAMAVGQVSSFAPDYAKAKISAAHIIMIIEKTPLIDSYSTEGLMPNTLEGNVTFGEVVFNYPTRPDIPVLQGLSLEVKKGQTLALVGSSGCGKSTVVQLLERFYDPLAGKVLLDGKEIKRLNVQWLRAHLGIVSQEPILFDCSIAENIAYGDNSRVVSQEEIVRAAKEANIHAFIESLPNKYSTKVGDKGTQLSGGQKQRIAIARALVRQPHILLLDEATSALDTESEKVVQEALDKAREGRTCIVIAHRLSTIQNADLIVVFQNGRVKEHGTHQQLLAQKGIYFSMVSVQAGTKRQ

Question: For `COC(=O)Nc1c(N)nc(-c2nn(Cc3ccccc3F)c3ncc(F)cc23)nc1N` [Vericiguat], which IC50 [1] is on record?
Answer: > 5 µM

Question: What about the “Reduction in the bioavailability of vericiguat” value ([2]; co-administration in fasting conditions of omeprazole (40 mg once daily) and magnesium/aluminum hydroxide (600/900 mg) relative to vericiguat alone) of the same compound?
Answer: about 30%

Question: What about the “Reduction of AUC of vericiguat” value [2, 10] of the same compound?
Answer: 32%

Question: And the “Reduction of Cmax of vericiguat” value [2, 10]?
Answer: 49%

Question: And the “Cmax of vericiguat, point estimate of treatment ratio” value ([2]; with omeprazole 40 mg QD vs vericiguat 5 mg SD alone, fasting)?
Answer: 0.504

Question: What about the “Inhibitory effects on major cytochrome P450 (CYP) isoforms” value [3] of the same compound?
Answer: no inhibitory effects

Question: And the IC50 [4]?
Answer: ~16 µM

Question: And the IC50 [5]?
Answer: 10.6 µM

Question: What about the Ki [5] of the same compound?
Answer: 6.6 µM

Question: And the “Substrate of P-glycoprotein” value [6]?
Answer: substrate

Question: And the “Induction of CYP2B6” value [7]?
Answer: no significant induction

Question: And the IC50 [8]?
Answer: > 50 µM

Question: And the “AUC of vericiguat, point estimate of treatment ratio” value [9]?
Answer: 0.949

Question: And the “Cmax of vericiguat, point estimate of treatment ratio” value [9]?
Answer: 0.933
